Assay results reported in ChEMBL document CHEMBL4376814, “Novel cyclin-dependent kinase 9 (CDK9) inhibitor with suppression of cancer stemness activity against non-small-cell lung cancer” (Eur J Med Chem, 2019).
The source made the active and inactive calls. The calls are words filed in the database; no cut-off is given here.

Legend:
HepG2 = assay: Antiproliferative activity against human HepG2 cells assessed as inhibition of cell viability after 72 hrs by CCK-8 assay; assay type: functional, cell-based; settings: HepG2, 72 h
In short: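 Cells kept at 37 °C, 5% CO2 in DMEM or RPMI-1640 with 10% FBS and 1% penicillin/streptomycin, then seeded at 3000 cells/well (adherent) or 10,000 cells/well (suspension). Exposed to a range of concentrations for 72 h. CCK-8 added for 1-4 h before reading A450. […] Three independent experiments.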

A549 [1] = assay: Induction of cell cycle arrest in human A549 cells assessed as increase in accumulation of cells at G2/M phase at 1 uM after 24 hrs by propidium iodide/RNase staining based flow cytometric analysis; assay type: functional
In short: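 A549 and H1299 plated at 5×10^5 cells/mL in 6-well plates, treated after adherence for 24 h. Washed with PBS, fixed overnight in ice-cold 75% ethanol, stained with propidium iodide plus RNase A for 30 min at 37 °C, analysed by flow cytometry for phase distribution. Means ± SD, three independent experiments.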

A549 [2] = assay: Induction of apoptosis in human A549 cells assessed as necrotic cells at 0.5 uM after 48 hrs by AnnexinV-FITC/PI staining-based flow cytometric analysis (reference value: 0.664%); assay type: functional
NCI-H1299 [3] = assay: Inhibition of tumorsphere formation in human H1299 cells assessed as reduction in side population ratio at 0.25 to 1 uM by PI/Hoechst 33342 staining based flow cytometry; assay type: functional, cell-based
A549 [4] = assay: Downregulation of KLF4 in human A549 cells at 0.25 to 1 uM by Western blot analysis; assay type: functional, cell-based
[5] = Intrinsic clearance in human liver microsomes at 2 uM in presence of NADPH measured up to 1 hr by HPLC analysis; assay type: ADME, Microsome
NCI-H1299 [6] = assay: Antitumour activity against human H1299 cells xenografted in Balb/c mouse assessed as inhibition of Rb phosphorylation at Ser 780 residue at 20 to 80 mg/kg, po administered for 3 weeks by […] based light microscopic analysis; assay type: functional, organism-based
In short: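 Tumours came from the H1299 oral-dosing xenograft run for 3 weeks. Formalin-fixed, paraffin-embedded 5-µm sections were deparaffinized and rehydrated. Primary antibodies (CDK9, cyclin T1, p-Rb Ser780, RNAPII CTD Ser5, Oct4) used at 1:100 overnight at 4 °C. Biotinylated secondary for 1 h at room temperature, then ABC-peroxidase/DAB, hematoxylin counterstain and light microscopy.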

[7] = molecular target: Activin receptor type-2A (Homo sapiens) (UniProt P27037); assay: Inhibition of recombinant human ACTR2 (162 to end residues) at 1 uM using casein as substrate measured after 120 mins in presence of [gamma33P]ATP by scintillation counting method relative to control
[8] = tested on: Tyrosine-protein kinase receptor UFO (Homo sapiens), P30530 [Q764R]; assay: Inhibition of recombinant human AXL Q764R mutant (473 to end residues) at 1 uM using KKSRGDYMTMQIG as substrate measured after 40 mins in presence of [gamma33P]ATP by scintillation counting method relative to control
[9] = molecular target: Serine/threonine-protein kinase 3 (Homo sapiens) (UniProt Q13188); assay: Inhibition of recombinant human MST2 (2 to end residues) at 1 uM using myelin basic protein as substrate measured after 40 mins in presence of [gamma33P]ATP by scintillation counting method relative to control
[10] = molecular target: CDK7/Cyclin H/MNAT1 (Homo sapiens) (UniProt P51946+P50613+P51948); assay: Inhibition of human full length recombinant CDK7/cyclinH/MAT1 at 1 uM using peptide as substrate incubated for 40 mins in presence of [gamma-33P]ATP at by radiometric assay relative to control; assay type: protein-complex assay
[11] = molecular target: Serine/threonine-protein kinase Nek9 (Homo sapiens) (UniProt Q8TD19); assay: Inhibition of recombinant human NEK9 (1 to 324 residues) at 1 uM using myelin basic protein as substrate measured after 40 mins in presence of [gamma33P]ATP by scintillation counting method relative to control
[12] = molecular target: Serine/threonine-protein kinase PAK 3 (Homo sapiens) (UniProt O75914); assay: Inhibition of recombinant full-length human PAK3 at 1 uM using RRRLSFAEPG as substrate measured after 40 mins in presence of [gamma33P]ATP by scintillation counting method relative to control
[13] = tested on: Platelet-derived growth factor receptor alpha (Homo sapiens), P16234 [D842V]; assay: Inhibition of recombinant human PDGFRalpha (550 to end residues) D842V mutant at 1 uM using GGMEDIYFEFMGGKKK as substrate measured after 40 mins in presence of [gamma33P]ATP by scintillation counting method relative to control
[14] = molecular target: cAMP-dependent protein kinase catalytic subunit alpha (Homo sapiens) (UniProt P17612); assay: Inhibition of recombinant full-length human PKA at 1 uM using Kemptide as substrate measured after 40 mins in presence of [gamma33P]ATP by scintillation counting method relative to control
In short: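 Single-point inhibition at 1 µM was measured in the Eurofins KinaseProfiler panel. Values are the mean of two independent experiments.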

[15] = molecular target: Ephrin type-B receptor 1 (Homo sapiens) (UniProt P54762); assay: Inhibition of recombinant human EphB1 (564 to end residues) at 1 uM using KVEKIGEGTYGVVYK as substrate measured after 40 mins in presence of [gamma33P]ATP by scintillation counting method relative to control
[16] = molecular target: Focal adhesion kinase 1 (Homo sapiens) (UniProt Q05397); assay: Inhibition of recombinant human FAK (411 to 686 residues) at 1 uM using EEEEYEEEEEEYYIIEEEEEEYEEEEEEYYEEEEEEKKKK as substrate measured after 40 mins in presence of [gamma33P]ATP by scintillation counting method relative to control
[17] = molecular target: Inhibitor of nuclear factor kappa-B kinase subunit epsilon (Homo sapiens) (UniProt Q14164); assay: Inhibition of recombinant full-length human IKKepsilon at 1 uM using casein as substrate measured after 40 mins in presence of [gamma33P]ATP by scintillation counting method relative to control
[18] = molecular target: Serine/threonine-protein kinase Sgk3 (Homo sapiens) (UniProt Q96BR1); assay: Inhibition of human SGK3 (119 to end residues) at 1 uM using GRPRTSSFAEGKK as substrate measured after 40 mins in presence of [gamma33P]ATP by scintillation counting method relative to control
In short: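 Percent inhibition of kinase activity at a single compound concentration, measured by the outsourced Eurofins KinaseProfiler panel. Values are the mean of two independent experiments.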

[19] = molecular target: Serine/threonine-protein kinase VRK1 (Homo sapiens) (UniProt Q99986); assay: Inhibition of human VRK1 at 1 uM by radiometric method relative to control
[20] = molecular target: Tyrosine-protein kinase ZAP-70 (Homo sapiens) (UniProt P43403); assay: Inhibition of recombinant full-length human ZAP-70 at 1 uM using poly(Glu, Tyr) 4:1 as substrate measured after 40 mins in presence of [gamma33P]ATP by scintillation counting method relative to control
[21] = molecular target: Phosphatidylinositol 4-phosphate 5-kinase type-1 alpha (Homo sapiens) (UniProt Q99755); assay: Inhibition of recombinant full-length human PIP5K1alpha at 1 uM using phosphatidylinositol 4-phosphate as substrate measured after 40 mins by HTRF assay relative to control
Chain of Phosphatidylinositol 4-phosphate 5-kinase type-1 alpha (Homo sapiens) (Q99755 whole entry): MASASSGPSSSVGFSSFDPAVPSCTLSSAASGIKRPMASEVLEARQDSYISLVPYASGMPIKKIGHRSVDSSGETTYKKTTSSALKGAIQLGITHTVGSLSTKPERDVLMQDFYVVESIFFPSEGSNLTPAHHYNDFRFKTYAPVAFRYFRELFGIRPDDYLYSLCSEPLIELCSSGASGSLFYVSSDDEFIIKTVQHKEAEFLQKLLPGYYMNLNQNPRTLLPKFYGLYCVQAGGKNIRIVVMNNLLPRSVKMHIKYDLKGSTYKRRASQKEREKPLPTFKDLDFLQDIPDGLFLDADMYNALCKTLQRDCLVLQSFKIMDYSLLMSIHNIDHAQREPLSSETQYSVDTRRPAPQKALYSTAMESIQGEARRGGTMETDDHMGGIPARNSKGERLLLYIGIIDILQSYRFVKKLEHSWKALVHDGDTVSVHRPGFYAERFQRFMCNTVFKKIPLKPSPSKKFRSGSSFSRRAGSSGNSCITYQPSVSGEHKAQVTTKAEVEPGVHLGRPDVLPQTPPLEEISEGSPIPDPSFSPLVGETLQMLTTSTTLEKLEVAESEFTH

Chain of Serine/threonine-protein kinase Sgk3 (Homo sapiens) (Q96BR1 whole entry): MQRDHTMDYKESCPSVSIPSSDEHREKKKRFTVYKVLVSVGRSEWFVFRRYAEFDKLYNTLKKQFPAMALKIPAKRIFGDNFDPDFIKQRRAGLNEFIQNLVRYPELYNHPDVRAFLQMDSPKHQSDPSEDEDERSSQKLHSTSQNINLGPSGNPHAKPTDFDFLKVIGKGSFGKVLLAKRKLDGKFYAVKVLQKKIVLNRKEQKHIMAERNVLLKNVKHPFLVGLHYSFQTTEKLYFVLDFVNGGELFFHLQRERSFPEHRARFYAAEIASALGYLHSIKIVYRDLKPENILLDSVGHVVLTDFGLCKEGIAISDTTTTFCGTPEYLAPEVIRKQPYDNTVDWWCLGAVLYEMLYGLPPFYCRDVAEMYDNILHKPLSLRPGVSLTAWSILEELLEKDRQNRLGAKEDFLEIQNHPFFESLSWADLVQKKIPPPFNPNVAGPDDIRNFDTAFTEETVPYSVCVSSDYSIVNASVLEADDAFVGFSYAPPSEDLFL
Chain of Serine/threonine-protein kinase PAK 3 (Homo sapiens) (O75914 whole entry, looked up): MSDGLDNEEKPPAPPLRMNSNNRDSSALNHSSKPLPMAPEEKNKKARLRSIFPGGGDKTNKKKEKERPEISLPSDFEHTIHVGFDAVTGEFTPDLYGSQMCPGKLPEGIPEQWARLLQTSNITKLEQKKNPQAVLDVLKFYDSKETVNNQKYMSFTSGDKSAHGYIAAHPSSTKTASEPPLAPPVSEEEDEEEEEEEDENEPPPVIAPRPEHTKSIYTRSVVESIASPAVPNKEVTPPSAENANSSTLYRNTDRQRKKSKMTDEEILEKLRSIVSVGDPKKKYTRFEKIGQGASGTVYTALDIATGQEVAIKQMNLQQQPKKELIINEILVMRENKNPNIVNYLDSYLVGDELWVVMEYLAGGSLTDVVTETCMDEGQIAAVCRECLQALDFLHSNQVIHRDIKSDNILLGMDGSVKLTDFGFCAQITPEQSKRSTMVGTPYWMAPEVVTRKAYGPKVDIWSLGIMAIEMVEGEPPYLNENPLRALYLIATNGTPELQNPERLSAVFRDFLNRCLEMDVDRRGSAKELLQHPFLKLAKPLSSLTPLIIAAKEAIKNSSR
Chain of Tyrosine-protein kinase ZAP-70 (Homo sapiens) (P43403 whole entry): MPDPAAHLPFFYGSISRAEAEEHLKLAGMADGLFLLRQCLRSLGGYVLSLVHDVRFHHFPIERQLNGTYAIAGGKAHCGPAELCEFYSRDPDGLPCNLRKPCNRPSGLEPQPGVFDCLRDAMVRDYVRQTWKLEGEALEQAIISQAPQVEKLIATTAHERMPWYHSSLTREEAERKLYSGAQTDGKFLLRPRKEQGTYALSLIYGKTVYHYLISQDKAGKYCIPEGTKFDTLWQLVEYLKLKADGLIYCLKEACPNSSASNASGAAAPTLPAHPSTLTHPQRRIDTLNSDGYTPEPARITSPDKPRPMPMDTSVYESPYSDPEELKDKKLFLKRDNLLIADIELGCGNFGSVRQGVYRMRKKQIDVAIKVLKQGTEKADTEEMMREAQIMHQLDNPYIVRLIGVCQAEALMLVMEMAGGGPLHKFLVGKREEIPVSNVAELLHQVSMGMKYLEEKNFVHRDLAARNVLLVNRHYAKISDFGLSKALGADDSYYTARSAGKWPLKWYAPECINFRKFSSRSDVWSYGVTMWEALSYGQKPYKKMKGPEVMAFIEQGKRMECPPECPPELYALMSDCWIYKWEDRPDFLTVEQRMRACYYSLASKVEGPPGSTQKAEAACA
Chain of Focal adhesion kinase 1 (Homo sapiens) (Q05397 2-1052 limits assumed): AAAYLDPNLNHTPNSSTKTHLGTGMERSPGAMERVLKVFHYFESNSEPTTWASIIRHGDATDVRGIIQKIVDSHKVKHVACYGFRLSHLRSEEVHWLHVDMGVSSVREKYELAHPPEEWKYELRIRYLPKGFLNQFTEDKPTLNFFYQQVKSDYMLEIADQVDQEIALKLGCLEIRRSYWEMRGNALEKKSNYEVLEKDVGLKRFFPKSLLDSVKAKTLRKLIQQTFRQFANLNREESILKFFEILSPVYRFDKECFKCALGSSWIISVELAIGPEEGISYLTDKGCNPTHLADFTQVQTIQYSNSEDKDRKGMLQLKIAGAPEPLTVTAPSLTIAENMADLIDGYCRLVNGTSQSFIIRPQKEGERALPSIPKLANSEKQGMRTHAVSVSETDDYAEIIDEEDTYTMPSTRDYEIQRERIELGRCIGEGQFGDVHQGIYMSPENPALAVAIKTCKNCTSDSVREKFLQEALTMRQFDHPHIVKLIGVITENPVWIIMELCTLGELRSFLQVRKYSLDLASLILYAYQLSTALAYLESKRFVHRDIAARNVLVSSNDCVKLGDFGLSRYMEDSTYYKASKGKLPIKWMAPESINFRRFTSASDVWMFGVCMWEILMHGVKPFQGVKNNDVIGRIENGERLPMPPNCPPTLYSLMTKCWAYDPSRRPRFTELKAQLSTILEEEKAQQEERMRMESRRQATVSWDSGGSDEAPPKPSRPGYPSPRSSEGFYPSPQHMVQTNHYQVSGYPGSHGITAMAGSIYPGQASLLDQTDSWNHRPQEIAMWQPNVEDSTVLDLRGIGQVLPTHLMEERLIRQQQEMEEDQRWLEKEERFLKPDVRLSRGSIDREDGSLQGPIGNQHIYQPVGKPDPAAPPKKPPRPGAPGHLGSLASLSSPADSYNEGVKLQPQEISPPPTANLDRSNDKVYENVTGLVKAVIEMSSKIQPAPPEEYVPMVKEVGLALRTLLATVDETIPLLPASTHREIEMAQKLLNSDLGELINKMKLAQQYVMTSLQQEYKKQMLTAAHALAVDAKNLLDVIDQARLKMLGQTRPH
Chain of Ephrin type-B receptor 1 (Homo sapiens) (P54762 whole entry, the tested form may be a part): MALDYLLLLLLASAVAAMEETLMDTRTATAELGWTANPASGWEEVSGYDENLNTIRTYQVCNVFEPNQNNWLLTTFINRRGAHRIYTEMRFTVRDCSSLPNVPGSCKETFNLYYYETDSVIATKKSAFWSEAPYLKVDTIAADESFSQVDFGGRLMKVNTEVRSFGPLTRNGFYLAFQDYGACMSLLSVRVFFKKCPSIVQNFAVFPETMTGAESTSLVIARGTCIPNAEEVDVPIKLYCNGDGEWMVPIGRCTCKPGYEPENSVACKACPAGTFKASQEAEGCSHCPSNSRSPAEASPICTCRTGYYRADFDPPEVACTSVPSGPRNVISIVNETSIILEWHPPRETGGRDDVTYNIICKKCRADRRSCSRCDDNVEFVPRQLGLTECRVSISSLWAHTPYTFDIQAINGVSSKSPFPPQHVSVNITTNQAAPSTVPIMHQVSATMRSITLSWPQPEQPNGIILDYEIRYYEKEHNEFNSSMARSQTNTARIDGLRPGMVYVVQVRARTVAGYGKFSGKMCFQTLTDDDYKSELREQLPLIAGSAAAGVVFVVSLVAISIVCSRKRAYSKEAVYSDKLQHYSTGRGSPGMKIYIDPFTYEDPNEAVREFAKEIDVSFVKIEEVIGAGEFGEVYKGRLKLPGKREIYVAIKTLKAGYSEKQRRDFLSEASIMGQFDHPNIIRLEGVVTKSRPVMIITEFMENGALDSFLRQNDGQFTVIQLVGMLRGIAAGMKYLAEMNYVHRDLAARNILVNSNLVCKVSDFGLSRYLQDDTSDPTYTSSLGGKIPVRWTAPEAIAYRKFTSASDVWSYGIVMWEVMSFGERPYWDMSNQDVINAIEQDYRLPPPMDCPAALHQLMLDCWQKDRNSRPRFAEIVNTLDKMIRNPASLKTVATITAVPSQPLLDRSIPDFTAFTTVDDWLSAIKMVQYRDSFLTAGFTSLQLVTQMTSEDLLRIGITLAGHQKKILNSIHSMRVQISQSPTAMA
Chain of Serine/threonine-protein kinase 3 (Homo sapiens) (Q13188 whole entry): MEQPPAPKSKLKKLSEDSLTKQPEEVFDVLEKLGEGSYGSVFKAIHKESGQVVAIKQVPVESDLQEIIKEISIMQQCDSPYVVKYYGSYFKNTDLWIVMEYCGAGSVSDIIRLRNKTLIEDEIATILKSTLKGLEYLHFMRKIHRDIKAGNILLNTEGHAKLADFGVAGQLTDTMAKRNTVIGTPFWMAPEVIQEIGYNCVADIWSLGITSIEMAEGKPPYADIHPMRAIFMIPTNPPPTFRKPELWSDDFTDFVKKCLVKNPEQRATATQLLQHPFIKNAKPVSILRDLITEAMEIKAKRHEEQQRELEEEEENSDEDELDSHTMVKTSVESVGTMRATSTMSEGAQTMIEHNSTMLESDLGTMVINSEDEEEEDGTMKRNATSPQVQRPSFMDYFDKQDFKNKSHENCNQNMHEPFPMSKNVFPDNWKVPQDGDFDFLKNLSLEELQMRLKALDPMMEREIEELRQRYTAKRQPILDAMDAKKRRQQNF

With `CN(C)C(=O)c1cc2cnc(Nc3ccc(NC(=O)CCCCCCCN=C=S)cc3)nc2n1C1CCCC1` the IC50 (HepG2) was 3.86 µM, the Activity (A549 [1]) was “Active” and the Activity (A549 [2]) was 6.11%. For the same compound, the inhibition (NCI-H1299 [3]) was “Active”, the Activity (A549 [4]) was “Active” and the CLH [5] was 70 µL/min/mg. For the same compound, the Activity (NCI-H1299 [6]) was “Active”, the inhibition [7] was 0% and the inhibition [8] was 71%. The inhibition [9] was 43%, the inhibition [10] was 55% and the inhibition [11] was 41%. The inhibition [12] was 2%, the inhibition [13] was 44% and the inhibition [14] was 1%. The inhibition [15] was 9%, the inhibition [16] was 22% and the inhibition [17] was -4%. The inhibition [18] was 4%, the inhibition [19] was 0% and the inhibition [20] was 13%. It also gave an inhibition [21] of 30%.
